Consider 17 compounds from ChEMBL document CHEMBL1759940, “Synthesis and anticonvulsant activity of 8-alkoxy-5,6-dihydro-4H-[1,2,4]triazolo[4,3-a][1]benzazepin-1-one derivatives” (Eur J Med Chem, 2011).

The source made the active and inactive calls. The rule behind the calls is not given here.

The test system of series [1] is Mus musculus. The series is described as follows: Anticonvulsant activity in ip dosed Swiss mouse assessed as protection against maximal electroshock-induced seizures after 30 mins. The class given is functional. As to conditions: 0.5 h. The method in brief:
(§1)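 Phase II quantification in Swiss mice (18-22 g), with compounds dissolved in DMSO and given i.p. Groups of 10 mice received a range of doses until at least three points fell within 10-90% protection against MES-induced seizures. ED50 and 95% confidence intervals were derived by the trimmed Spearman-Karber method.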

For series [2], the system named is Mus musculus. The series is described as follows: Protective index, ratio of TD50 for Swiss mouse to ED50 for Swiss mouse by subcutaneous pentylenetetrazol-induced seizure test. The format is functional.
Series [3] has as its system Mus musculus. The series is described as follows: Anticonvulsant activity in ip dosed Swiss mouse assessed as protection against maximal electroshock-induced seizures administered 30 mins before electroshock challenge measured after 30 mins. The format is functional. The gist of the method: as §1
Series [4] in a line: Neurotoxicity against Swiss mouse after 4 hrs by rotarod ataxia test. The format is toxicity, organism-based. As to conditions: in vivo. The gist of the method: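 Neurologic deficit was scored in Swiss mice (18-22 g) by rotarod ataxia test after i.p. dosing in DMSO (phase I: 30, 100, 300 mg/kg, assessed at 30 min and 4 h). For TD50, groups of 10 mice received a range of doses giving at least three points within 10-90% minimal neurotoxicity, calculated by trimmed Spearman-Karber with 95% confidence intervals.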

For series [5], the species on record is Mus musculus. The series is described as follows: Protective index, ratio of TD50 for Swiss mouse to ED50 for Swiss mouse by maximal electroshock-induced seizures test. The format is functional.
Series [6] has as its system Mus musculus. The series is described as follows: Anticonvulsant activity in Swiss mouse assessed as protection against subcutaneous pentylenetetrazol-induced seizures at 100 mg/kg, ip after 30 mins. Set-up: dose 100 mg/kg. The class given is functional, organism-based. The method in brief: (§2)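 Swiss mice (18-22 g) were dosed i.p. in DMSO at 30, 100 or 300 mg/kg. Pentylenetetrazol (85 mg/kg) was then injected s.c. Protection meant no clonic spasms lasting at least 5 s over a 30 min period after test compound administration.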

In series [7] the test system is Mus musculus. The experiment in a line: Anticonvulsant activity in Swiss mouse assessed as protection against maximal electroshock-induced seizures at 30 mg/kg, ip administered 30 mins before electroshock challenge measured after 30 mins. The format is functional, organism-based. Set-up: dose 30 mg/kg. The method in brief: (§3)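 Swiss mice (18-22 g) given the test compound i.p. in DMSO at 30, 100 or 300 mg/kg for phase I screening. Maximal electroshock was applied 30 min after dosing, and protection against the MES-induced seizure was scored.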

For series [8], the system named is Mus musculus. The experiment in a line: Anticonvulsant activity in Swiss mouse assessed as protection against subcutaneous pentylenetetrazol-induced seizures at 30 mg/kg, ip after 30 mins. The format is functional, organism-based. Set-up: dose 30 mg/kg. The gist of the method:
as §2

Series [9] relates to Mus musculus. The experiment in a line: Anticonvulsant activity in Swiss mouse assessed as protection against maximal electroshock-induced seizures at 100 mg/kg, ip administered 30 mins before electroshock challenge measured after 30 mins. Details: dose 100 mg/kg. The class given is functional, organism-based. The gist of the method: as §3
Series [10] deals with Mus musculus. The series is described as follows: Anticonvulsant activity in Swiss mouse assessed as protection against subcutaneous pentylenetetrazol-induced seizures at 300 mg/kg, ip after 30 mins. The format is functional, organism-based. Set-up: dose 300 mg/kg. The method in brief: as §2
For series [11], the system named is Mus musculus. The series is described as follows: Anticonvulsant activity in Swiss mouse assessed as protection against maximal induced seizures at 300 mg/kg, ip administered 30 mins before electroshock challenge measured after 30 mins. The format is functional, organism-based. Details: dose 300 mg/kg. The gist of the method: as §3

As for `CCCCCCOc1ccc2c(c1)CCCc1n[nH]c(=O)n1-2`, the ED50 in the series on Mus musculus [1] and in the series on Mus musculus [3] was 17.9 mg/kg throughout. Moreover, the PI in the series with Mus musculus [2] is given as greater than 24; in the series listed under Mus musculus [5] it was greater than 62.4. The same compound registered a TD50 at 4 h in series [4] greater than 1120 mg/kg. Besides, the result in the series on Mus musculus [6] and with Mus musculus [7] was Active.

Turning to `CCCCCCCOc1ccc2c(c1)CCCc1n[nH]c(=O)n1-2`, the median effective dose (ED50) with Mus musculus [1] and with Mus musculus [3] was 17.6 mg/kg in each case. For the same compound, the PI in the series on Mus musculus [2] is reported as greater than 25.9; in the series listed under Mus musculus [5] it was greater than 63.4. This compound also displayed a TD50 at 4 h in series [4] greater than 1120 mg/kg. The outcome with Mus musculus [6] and in the series on Mus musculus [7] was Active.

`O=c1[nH]nc2n1-c1ccc(OCc3cccc(F)c3)cc1CCC2`: the outcome with Mus musculus [8] and in the series on Mus musculus [6] was inactive. Moreover, in the series with Mus musculus [3], the ED50 came out at 17.6 mg/kg. Besides, the TD50 at 4 h in series [4] is greater than 931 mg/kg. Also, the PI in the series filed under Mus musculus [5] is listed as greater than 52.9. Besides, the result in the series with Mus musculus [7] was Active.

As for `O=c1[nH]nc2n1-c1ccc(OCc3ccc(Br)cc3)cc1CCC2`, the outcome in the series on Mus musculus [9] was Active. Moreover, the ED50 in the series with Mus musculus [3] was 55.8 mg/kg. For the same compound, in series [4], the TD50 at 4 h was greater than 931 mg/kg. Moreover, the PI in the series filed under Mus musculus [5] is given as greater than 16.7.

`O=c1[nH]nc2n1-c1ccc(OCc3ccccc3Cl)cc1CCC2`: the outcome in the series with Mus musculus [9] was Active. The ED50 with Mus musculus [3] is 32.9 mg/kg. This compound gave a TD50 at 4 h in [4] greater than 931 mg/kg. The PI in the series listed under Mus musculus [5] is greater than 28.3. In the series with Mus musculus [6], the outcome was inactive.

As for `O=c1[nH]nc2n1-c1ccc(OCc3cccc(Cl)c3)cc1CCC2`, in the series on Mus musculus [3], the median effective dose (ED50) was 26.4 mg/kg. Besides, the TD50 at 4 h in [4] was greater than 931 mg/kg. The PI in the series listed under Mus musculus [5] is given as greater than 35.3.

Turning to `O=c1[nH]nc2n1-c1ccc(OCc3ccc(Cl)cc3)cc1CCC2`, the outcome with Mus musculus [9] was Active. For the same compound, the 50% effective dose (ED50) with Mus musculus [3] was 40.1 mg/kg. The outcome in the series on Mus musculus [10] was inactive. In [4], this compound registered a TD50 at 4 h greater than 931 mg/kg. Also, the PI in the series filed under Mus musculus [5] is on record as greater than 23.2.

Take `COc1ccc2c(c1)CCCc1n[nH]c(=O)n1-2`: the result in the series on Mus musculus [8], in the series with Mus musculus [10] and in the series with Mus musculus [6] was inactive. Moreover, in the series with Mus musculus [11], the outcome was Active.

Take `O=c1[nH]nc2n1-c1ccc(OCc3ccc(F)cc3)cc1CCC2`: the result with Mus musculus [8] was inactive. Moreover, in the series with Mus musculus [3], the ED50 was determined as 22.8 mg/kg. Further, the TD50 at 4 h in series [4] is greater than 931 mg/kg. Also, the PI in the series filed under Mus musculus [5] is given as greater than 40.8.

Consider `O=c1[nH]nc2n1-c1ccc(OCc3ccccc3)cc1CCC2`, for which the result in the series on Mus musculus [9] was Active. For the same compound, in the series on Mus musculus [3], the ED50 was found to be 30.5 mg/kg. Moreover, the TD50 at 4 h in series [4] was greater than 931 mg/kg. The PI in the series listed under Mus musculus [5] was greater than 30.5.

Turning to `CCCCCOc1ccc2c(c1)CCCc1n[nH]c(=O)n1-2`, the 50% effective dose (ED50) in the series with Mus musculus [1] and in the series with Mus musculus [3] was 24.6 mg/kg each time. The PI in the series with Mus musculus [2] was greater than 29.4; in the series filed under Mus musculus [5] it was greater than 45.4. Besides, in [4], the TD50 at 4 h is greater than 1120 mg/kg. For the same compound, the result in the series with Mus musculus [6] and in the series on Mus musculus [7] was Active.

In the case of `CCCCCCCCOc1ccc2c(c1)CCCc1n[nH]c(=O)n1-2`, the 50% effective dose (ED50) with Mus musculus [1] and in the series on Mus musculus [3] was 20.7 mg/kg in each case. In addition, the PI in the series on Mus musculus [2] is greater than 22.2; in the series filed under Mus musculus [5], greater than 54. In [4], the TD50 at 4 h is greater than 1120 mg/kg. Also, in the series on Mus musculus [6], the outcome was Active.

As to `O=c1[nH]nc2n1-c1ccc(OCc3ccccc3F)cc1CCC2`, the result in the series on Mus musculus [8] and in the series on Mus musculus [10] was inactive. Also, in the series with Mus musculus [3], the ED50 turned out to be 18.4 mg/kg. For the same compound, the TD50 at 4 h in series [4] is greater than 931 mg/kg. In the series filed under Mus musculus [5], the PI is given as greater than 50.6. The outcome with Mus musculus [7] was Active.

With `Cc1ccc(COc2ccc3c(c2)CCCc2n[nH]c(=O)n2-3)cc1`, the result in the series with Mus musculus [8] and in the series with Mus musculus [6] was inactive. The ED50 in the series on Mus musculus [3] came out at 50 mg/kg. For the same compound, the TD50 at 4 h in series [4] is greater than 931 mg/kg. Further, in the series listed under Mus musculus [5], the PI was greater than 18.6.

For `CCCCOc1ccc2c(c1)CCCc1n[nH]c(=O)n1-2`, the outcome with Mus musculus [9] and in the series with Mus musculus [6] was Active. Besides, the median effective dose (ED50) with Mus musculus [1] and in the series with Mus musculus [3] was 37.3 mg/kg each time. Besides, the PI is greater than 17 in the series on Mus musculus [2] and greater than 29.9 in the series filed under Mus musculus [5]. Further, the TD50 at 4 h in series [4] was greater than 1120 mg/kg.

Consider `NC(=O)N1c2ccccc2C=Cc2ccccc21` [CARBAMAZEPINE], for which the ED50 in the series on Mus musculus [1] and with Mus musculus [3] was 9.2 mg/kg in each case. The PI in the series on Mus musculus [2] is given as less than 0.74. The TD50 at 4 h in [4] worked out at 74.4 mg/kg.

Turning to `CCCOc1ccc2c(c1)CCCc1n[nH]c(=O)n1-2`, in the series with Mus musculus [8], the outcome was inactive. In addition, the ED50 in the series with Mus musculus [3] is 75.5 mg/kg. In [4], this compound displayed a TD50 at 4 h greater than 931 mg/kg. The PI in the series listed under Mus musculus [5] is given as greater than 12.3.
